The source made the active and inactive calls. The calls are words filed in the database; no cut-off is given here.
Legend:
[1] = Cytotoxicity against human A4573 cells assessed as reduction in cell viability incubated for 48 hrs by CellTiter-Blue reagent based […] assay; format: functional; settings: A4573, 48 h
Procedure, shortened: (§1)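 Cells seeded and grown to 60–80% confluency (usually 18–24 h), then treated 48 h with a range of concentrations prepared in each line's medium. CellTiter-Blue reagent added at the end of treatment and incubated 3–5 h at 37 °C, 5% CO₂. Fluorescence read at 560 nm excitation and 590 nm emission. IC50 from nonlinear regression, log(inhibitor) vs. normalized response.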

[2] = tested on: TC-32; assay: Cytotoxicity against human TC-32 cells assessed as reduction in cell viability incubated for 48 hrs by CellTiter-Blue reagent based […] assay; format: functional; settings: TC-32, 48 h; procedure, shortened: as §1
[3] = Cytotoxicity against human TC71 cells assessed as reduction in cell viability incubated for 48 hrs by CellTiter-Blue reagent based […] assay; format: functional; settings: TC-71, 48 h; procedure, shortened: as §1
[4] = tested on: SAOS-2; assay: Cytotoxicity against human SAOS-2 cells assessed as reduction in cell viability incubated for 48 hrs by CellTiter-Blue reagent based […] assay; format: functional; settings: SAOS-2, 48 h; procedure, shortened: as §1
[5] = tested on: U2OS; assay: Cytotoxicity against human U2OS cells assessed as reduction in cell viability incubated for 48 hrs by CellTiter-Blue reagent based […] assay; format: functional; procedure, shortened: as §1
[6] = Cytotoxicity against human COG-E-352 cells assessed as reduction in cell viability incubated for 48 hrs by CellTiter-Blue reagent based […] assay; format: functional; settings: COG-E-352, 48 h
Procedure, shortened: (§2)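 Cells grown in their own media at 37 °C, 5% CO2, mycoplasma-tested. At 60–80% confluency, treated 48 h with a range of concentrations made in medium. CellTiter-Blue added for 3–5 h at 37 °C, fluorescence read at ex 560/em 590 nm. IC50 from nonlinear regression (log(inhibitor) vs normalized response); mean ± SD of duplicate or triplicate determinations.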

[7] = Cytotoxicity against human MHH-ES cells assessed as reduction in cell viability incubated for 48 hrs by CellTiter-Blue reagent based […] assay; format: functional
[8] = Cytotoxicity against human SK-ES cells assessed as reduction in cell viability incubated for 48 hrs by CellTiter-Blue reagent based […] assay; format: functional; procedure, shortened: as §2
[9] = Cytotoxicity against human STA-ET-7.2 cells assessed as reduction in cell viability incubated for 48 hrs by CellTiter-Blue reagent based […] assay; format: functional; settings: STA-ET-7.2, 48 h
[10] = tested on: RD; assay: Cytotoxicity against human RD cells assessed as reduction in cell viability incubated for 48 hrs by CellTiter-Blue reagent based […] assay; format: functional; procedure, shortened: as §2
[11] = tested on: SJRH30; assay: Cytotoxicity against human Rh30 cells assessed as reduction in cell viability incubated for 48 hrs by CellTiter-Blue reagent based […] assay; format: functional; settings: SJRH30, 48 h
[12] = tested on: 143B; assay: Cytotoxicity against human 143B cells assessed as reduction in cell viability incubated for 48 hrs by CellTiter-Blue reagent based […] assay; format: functional; procedure, shortened: as §2
[13] = tested on: HOS; assay: Cytotoxicity against human HOS cells assessed as reduction in cell viability incubated for 48 hrs by CellTiter-Blue reagent based […]; format: functional; procedure, shortened: as §2
[14] = Cytotoxicity against human MG-63.3 cells assessed as reduction in cell viability incubated for 48 hrs by CellTiter-Blue reagent based […] assay; format: functional; settings: MG-63.3, 48 h; procedure, shortened: as §2
[15] = tested on: A 172; assay: Cytotoxicity against human A-172 cells assessed as reduction in cell viability incubated for 48 hrs by CellTiter-Blue reagent based […] assay; format: functional; settings: A 172, 48 h; procedure, shortened: as §2
[16] = tested on: U-87 MG; assay: Cytotoxicity against human U-87 MG cells assessed as reduction in cell viability incubated for 48 hrs by CellTiter-Blue reagent based […] assay; format: functional, U-87MG ATCC; procedure, shortened: as §2
[17] = tested on: A549; assay: Cytotoxicity against human A549 cells assessed as reduction in cell viability incubated for 48 hrs by CellTiter-Blue reagent based […] assay; format: functional; settings: A549, 48 h
[18] = Cytotoxicity against human HEK293 cells assessed as reduction in cell viability incubated for 48 hrs by CellTiter-Blue reagent based […] assay; format: toxicity; procedure, shortened: as §2
[19] = tested on: HeLa; assay: Cytotoxicity against human HeLa cells assessed as reduction in cell viability incubated for 48 hrs by CellTiter-Blue reagent based […] assay; format: functional; procedure, shortened: as §2
[20] = tested on: PC-3; assay: Cytotoxicity against human PC-3 cells assessed as reduction in cell viability incubated for 48 hrs by CellTiter-Blue reagent based […] assay; format: functional; settings: PC-3, 48 h; procedure, shortened: as §2
[21] = target: T1, CD99 antigen (Homo sapiens, UniProt P14209); assay: Binding affinity to N-terminal biotin-tagged recombinant human CD99 extracellular domain (23 to 122 residues) expressed in Escherichia coli BL21(DE3) by surface plasmon resonance analysis
T1 sequence (P14209 whole entry): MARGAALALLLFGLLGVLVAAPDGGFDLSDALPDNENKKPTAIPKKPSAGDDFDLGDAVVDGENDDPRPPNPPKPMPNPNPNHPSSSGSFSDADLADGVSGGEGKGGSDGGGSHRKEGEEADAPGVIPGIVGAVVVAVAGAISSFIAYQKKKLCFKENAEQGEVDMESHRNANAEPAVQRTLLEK
Procedure, shortened: (§3)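 Bacterially expressed recombinant CD99 extracellular domain amine-coupled to CM5 chip (10 mM sodium acetate pH 4.0, ~3500 RU). Analytes injected at various concentrations in PBS-P pH 7.4 + 1% DMSO at 50 μL/min. Contact time 60 s, dissociation 300 s, regeneration with 15 s H3PO4 pulse. Duplicate injections; sensorgrams fitted to 1:1 kinetic model.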

[22] = target: T2, CD99 antigen (Homo sapiens) (UniProt P14209); assay: Binding affinity to N-terminal biotin-tagged recombinant human CD99 extracellular domain (23 to 122 residues) expressed in Escherichia coli BL21(DE3) assessed as association rate constant by surface plasmon resonance analysis; procedure, shortened: as §3
T2 sequence (whole entry): T1 sequence (P14209 whole entry)

[23] = target: T1, CD99 antigen; assay: Binding affinity to N-terminal biotin-tagged recombinant human CD99 extracellular domain (23 to 122 residues) expressed in Escherichia coli BL21(DE3) assessed as dissociation rate constant by surface plasmon resonance analysis; procedure, shortened: as §3
[24] = target: T2, CD99 antigen (Homo sapiens); assay: Binding affinity to CD99 in human TC71 cells assessed as protein stabilization at 80 uM incubated for 30 mins and measured at 51 to 99 degC by CETSA analysis; format: cell-based
Procedure, shortened: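 TC-71 cell lysate mixed with compound at 80 μM final, aliquots heated at various temperatures; thermally stable CD99 remaining in solution detected by western blot with anti-CD99 antibody and quantified by densitometry relative to untreated lysate.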

[25] = tested on: TC-32; assay: Induction of apoptosis in human TC-32 cells assessed as PARP cleavage at 4 to 16 uM incubated for 48 hrs by western blot analysis; format: functional, cell-based; settings: dose 4-16 µM
Procedure, shortened: (§4)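 TC-32 cells treated 48 h at 4, 8 or 16 μM; total lysates immunoblotted for cleaved PARP and cleaved caspase 3, actin as loading and normalization control; ECL imaging with densitometry.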

[26] = tested on: TC-32; assay: Induction of apoptosis in human TC-32 cells assessed as caspase-3 cleavage at 4 to 16 uM incubated for 48 hrs by western blot analysis; format: functional, cell-based; settings: dose 4-16 µM; procedure, shortened: as §4
[27] = tested on: U2OS; assay: Induction of apoptosis in human U2OS cells assessed as PARP cleavage at 4 to 16 uM incubated for 48 hrs by western blot analysis; format: functional, cell-based; settings: dose 4-16 µM
Procedure, shortened: (§5)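 U-2 OS cells treated 48 h at 4, 8 or 16 μM; total lysates immunoblotted for cleaved PARP and cleaved caspase 3, actin as loading and normalization control.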

[28] = tested on: U2OS; assay: Induction of apoptosis in human U2OS cells assessed as caspase-3 cleavage at 4 to 16 uM incubated for 48 hrs by western blot analysis; format: functional, cell-based; settings: dose 4-16 µM; procedure, shortened: as §5
[29] = tested on: TC-32; assay: Induction of apoptosis in human TC-32 cells assessed as increase in hypodiploid subG1 population at 4 to 16 uM incubated for 48 hrs by propidium iodide staining based flow cytometry; format: functional, cell-based; settings: dose 4-16 µM
Procedure, shortened: (§6)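 Cells treated 48 h at 4, 8 or 16 μM, then adherent and floating cells pooled, fixed in ice-cold 70% ethanol 1 h, treated with RNase A 100 μg/mL, stained with propidium iodide 50 μg/mL for 1 h on ice. Sub-G1 fraction measured by flow cytometry.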

[30] = tested on: U2OS; assay: Induction of apoptosis in human U2OS cells assessed as increase in hypodiploid subG1 population at 4 to 16 uM incubated for 48 hrs by propidium iodide staining based flow cytometry; format: functional, cell-based; settings: dose 4-16 µM; procedure, shortened: as §6
[31] = tested on: TC-32; assay: Induction of apoptosis in human TC-32 cells assessed as PARP cleavage at 10 to 40 uM incubated for 48 hrs by western blot analysis; format: functional, cell-based; settings: dose 10-40 µM
Procedure, shortened: (§7)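 Cells treated 48 h with three concentrations per agent (0.1, 0.2 or 0.4 μM for one; 10, 20 or 40 μM for another). Total cell lysates immunoblotted for PARP and caspase 3 and their cleaved products. Actin used as loading control and for normalization. ECL signal imaged on PVDF, bands quantified by densitometry.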

[32] = tested on: TC-32; assay: Induction of apoptosis in human TC-32 cells assessed as caspase-3 cleavage at 10 to 40 uM incubated for 48 hrs by western blot analysis; format: functional, cell-based; settings: dose 10-40 µM; procedure, shortened: as §7
[33] = tested on: U2OS; assay: Induction of apoptosis in human U2OS cells assessed as PARP cleavage at 10 to 40 uM incubated for 48 hrs by western blot analysis; format: functional, cell-based; settings: dose 10-40 µM; procedure, shortened: as §7
[34] = tested on: U2OS; assay: Induction of apoptosis in human U2OS cells assessed as caspase-3 cleavage at 10 to 40 uM incubated for 48 hrs by western blot analysis; format: functional, cell-based; settings: dose 10-40 µM; procedure, shortened: as §7
[35] = tested on: TC-32; assay: Induction of apoptosis in human TC-32 cells assessed as increase in hypodiploid subG1 population at 10 to 40 uM incubated for 48 hrs by propidium iodide staining based flow cytometry; format: functional, cell-based; settings: dose 10-40 µM
Procedure, shortened: (§8)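 Treatment same as the apoptosis blots (48 h; 0.1–0.4 μM or 10–40 μM). Adherent cells trypsinized and pooled with floating cells, then washed in PBS. Fixed in ice-cold 70% ethanol 1 h on ice, rehydrated, RNase A 100 μg/mL. Stained with propidium iodide at 50 μg/mL final for 1 h on ice. Sub-G1 fraction read by flow cytometry.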

[36] = tested on: U2OS; assay: Induction of apoptosis in human U2OS cells assessed as increase in hypodiploid subG1 population at 10 to 40 uM incubated for 48 hrs by propidium iodide staining based flow cytometry; format: functional, cell-based; settings: dose 10-40 µM; procedure, shortened: as §8
[37] = tested on: TC-32; assay: Inhibition of DNA synthesis in human TC-32 cells assessed as induction of DNA damage by measuring gammaH2AX phosphorylation at 20 to 80 uM incubated for 6 hrs by western blot analysis; format: toxicity, cell-based; settings: tc-32, 6 h, dose 20-80 µM
Procedure, shortened: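 TC-32 cells treated 6 h at 20, 40 or 80 μM. Total lysates immunoblotted for H2A.X and Ser139-phosphorylated γH2A.X. Actin used as loading control and for normalization. Bands quantified by densitometry.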

Row | SMILES | IC50 [1] | IC50 [2] | IC50 [3] | IC50 [4] | IC50 [5] | IC50 [6] | IC50 [7] | IC50 [8] | IC50 [9] | IC50 [10] | IC50 [11] | IC50 [12] | IC50 [13] | IC50 [14] | IC50 [15] | IC50 [16] | IC50 [17] | IC50 at 48 h [18] | IC50 [19] | IC50 [20] | other results
1 | Nc1nc(Cl)nc2c1ncn2[C@@H]1O[C@H](COC(C(=O)O)C(=O)O)[C@@H](O)[C@@H]1F | 27 µM | 27 µM | 5.17 µM | ≥ 400 µM | ≥ 400 µM | 27 µM | 27 µM | 27 µM | 27 µM | > 400 µM | > 341 µM | > 341 µM | > 400 µM | > 341 µM | > 341 µM | > 400 µM | > 400 µM | > 341 µM | > 400 µM | > 400 µM | Kd [21]: 1.5 µM; Ka [22]: 1700 M⁻¹ s⁻¹; Kd [23]: 2467 10^-6/s; Activity [24]: Active; Activity [25]: Active; Activity [26]: Active; Activity [27]: inactive; Activity [28]: inactive; Activity [29]: Active; Activity [30]: inactive
2 | Nc1nc(-c2cccnc2)nc2c1ncn2[C@@H]1O[C@H](CO)[C@@H](O)[C@@H]1F | 45.1 µM | 58.7 µM | 19.9 µM | ≥ 400 µM | ≥ 400 µM | 60 µM | 60 µM | 60 µM | 60 µM | > 400 µM | > 368 µM | > 368 µM | > 400 µM | > 368 µM | > 400 µM | > 400 µM | > 400 µM | > 368 µM | > 400 µM | > 400 µM | Kd [21]: 1.8 µM; Ka [22]: 335 M⁻¹ s⁻¹; Kd [23]: 598.2 10^-6/s; Activity [31]: Active; Activity [32]: Active; Activity [33]: inactive; Activity [34]: inactive; Activity [35]: Active; Activity [36]: inactive; Activity [37]: Non-Toxic
